# A selection: hits, their analogues and other compounds. The true share with any hit is near 3.7%.
# Mdm2 MdmX PPI: inhibitors of human Mdm2/MdmX interaction; O15151+Q00987; actives 3% (n = 330,000); SaOS-2 split-luciferase Mdm2/MdmX complementation, luminescence; inhibition, % at 8 µM;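 active = inhibition of at least 50% at 8 µM in the primary screen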
# XBP1 UPR activ: adaptive UPR (XBP1) activation; CHO-XBP1 luciferase reporter, IRE1-XBP1 UPR activation, luminescence; percent of tunicamycin response, DMSO as zero; activation, % at 20 µM; actives 0.33% (n = 330,000);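 active = versus positive control, 20 µM dose yields 30% or more activation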;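 note: 100% = tunicamycin at 10 µg/mL and 0% = DMSO only wells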
#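 Signal: luciferase luminescence; Assay system: CHO-XBP1 luciferase reporter cells; Amount: one thousand reporter cells per well; Dosing: 20 µM single concentration, DMSO 1%; Benchmarks: high control tunicamycin 10 µg/mL final, low control DMSO vehicle only; Schedule: 6 h compound exposure at 37 °C, 5% CO2; Evaluation: percent activation relative to tunicamycin reference.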
# B2AR ag: human beta-2 adrenergic receptor agonism by FAP | Am2.2-beta2AR cells, FAP receptor internalization, flow cytometry | response, % (concentration not given with the values) | actives 0.43% (n = 340,000);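 active = response above a set limit, near 3 SD of response in nonfluorescent compounds, cut at about 42% in these data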
# Target sequence (P07550 whole entry, looked up): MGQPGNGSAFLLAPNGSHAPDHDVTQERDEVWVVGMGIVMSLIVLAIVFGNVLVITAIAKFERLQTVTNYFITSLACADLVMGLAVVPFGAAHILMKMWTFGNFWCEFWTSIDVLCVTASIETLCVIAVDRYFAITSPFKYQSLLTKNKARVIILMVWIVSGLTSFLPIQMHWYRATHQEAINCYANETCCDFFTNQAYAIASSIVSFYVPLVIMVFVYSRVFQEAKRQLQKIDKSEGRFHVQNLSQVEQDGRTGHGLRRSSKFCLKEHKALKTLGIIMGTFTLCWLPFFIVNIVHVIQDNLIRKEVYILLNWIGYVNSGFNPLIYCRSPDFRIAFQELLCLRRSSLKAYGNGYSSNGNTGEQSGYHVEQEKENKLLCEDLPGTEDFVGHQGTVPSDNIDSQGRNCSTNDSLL
# Mdm2 ligase inh: inhibitors of human Mdm2 E3 ubiquitin ligase. Q00987. signal enhancement, % at 5 µM. AID 1230. actives 0.11% (n = 210,000). cell-based MDM2 ubiquitination luciferase reporter, 2 h; 0 = plate control, 100 = twice control, blank-subtracted;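 active = signal enhancement of 30% or more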;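 note: luminescence tracks abundance of the self-degrading MDM2-luciferase fusion protein; higher signal means inhibition of MDM2 E3 ligase activity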
#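 Assay system: stable mammalian line carrying autodegrading MDM2–luciferase fusion reporter; amount: 2000 cells seeded into each well; buffer or medium: DMEM; benchmarks: plate control and blank wells; signal: luciferase luminescence; timing: 2 h compound exposure at 37 °C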
# Dynein transport: dynein cargo transport inhibition | 3617.4 mouse cells, GR-EGFP nuclear translocation imaging; test concentration mostly 20 µM; stimulated with dexamethasone, 1 µM; hits give low values | actives 0.47% (n = 220,000) | z-score, hits read low;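 active = plate z-score of nuclear minus cytoplasmic receptor signal below a set negative limit, without overly bright fluorescence or cell loss, cut at about -3.5 in these data, passing the limit was not always enough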;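 note: z-score of nuclear minus cytoplasmic ring GR-EGFP intensity difference per well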
#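 Buffer or medium: tet-free medium with charcoal-stripped serum / Also added: dexamethasone agonist, 1.0 µM final, for 30 min / Timing: induction 48 h, compound 1 h, agonist 30 min / Measured by: high-content fluorescence imaging after fixation / Read-out: nuclear-to-cytoplasmic GR-EGFP distribution per well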
# CHOP UPR activ: activators of apoptotic arm of unfolded protein response (CHOP). activation, % at 10 µM. CHO-CHOP luciferase reporter, UPR activation, luminescence; percent of tunicamycin response over DMSO baseline. AID 449763. actives 0.34% (n = 330,000);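 active = at 10 µM dose, activation of 40% or more, normalized to positive control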;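 note: 100% = tunicamycin at 10 µg/mL and 0% = DMSO alone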
#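 System: CHO-CHOP luciferase reporter cell line | Buffer or medium: F12 medium containing 10% fetal bovine serum | Doses: One dose, 10 µM in 0.5% DMSO | Times: 6 h compound exposure at 37 °C after overnight seeding | Signal: Luciferase luminescence | Read-out: % activation vs tunicamycin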
# Active calls of the source: *; nt = no result shown; ! = not confirmed by another sample.
SMILES,Mdm2 MdmX PPI,XBP1 UPR activ,B2AR ag,Mdm2 ligase inh,Dynein transport,CHOP UPR activ
CC(C)C[C@H]1CN=C(Nc2ccccc2)N1CC1CCCC1,13.1,0.3,-6.9,nt,nt,-1.2
CN(C)/C=N/C(=S)Nc1ccccc1F,0.5,3.6,51.1*,-15.4,0.18,1.1
O=C(O)CCCNC(=O)OCc1ccccc1,-1.7,-1.7,63.7*,-5.4,-0.0403,0.3
Brc1ccc(-c2nn3c(-c4ccco4)nnc3s2)o1,12.2,2.0,13.2,-28.1,0.125,-2.6
N#C/C(=C\c1cccc(NC(=O)c2ccccc2Cl)c1)C(=O)NCCc1ccccc1,32.2,2.7,43.1*,0.8,-0.675,1.2
O=[N+]([O-])c1ccc(/C=N/N=C/c2ccc([N+](=O)[O-])o2)o1,nt,nt,-23.2,77.4*,-3.59*,nt
Fc1cccc(Cl)c1/C=N/n1c(-c2cccnc2)n[nH]c1=S,7.3,2.1,-4.2,44.6*,0.273,-0.5
O=c1c2c(-c3ccccc3)csc2nc2c3ccccc3c(NCCN3CCOCC3)nn12,nt,nt,107.4*,-28.1,-3.31,nt
Cc1cc(C)c(NC(=O)CNC(=O)c2ccccc2OCc2c(C)noc2C)c(C)c1,22.8,-0.1,2.8,nt,nt,0.0
O=C(CN1CCCCC1)NC(=O)NCc1ccccc1,-9.9,-0.1,6.0,37.5*,-0.852,1.0
CC1=C(/C=C/C(=O)O)C(C)(C)CCC1,0.8,-1.6,-4.0,1.7,-0.834,0.1
COc1ccc(Br)cc1/C=C/C(=O)c1ccc(NC(C)=O)cc1,nt,nt,-11.3,-11.8,-3.51*,nt
c1ccc(N2CCN(c3ccccc3)C2c2cccs2)cc1,10.1,0.0,8.2,36.3*,-0.713,3.7
COc1cc(Cl)c(C)cc1NC(=O)CN1CCN(C(=O)C2CC2)CC1,35.9,-2.7,1.1,nt,nt,-2.3
COc1cc(C(=O)NC(=S)N2CCCCCC2)cc(OC)c1OC,6.3,-0.3,-2.4,1.6,1.31,-0.1
COc1ccc(NC(=O)CN(C)C(=O)c2cc(-c3cccs3)nn2-c2ccccc2)cc1,26.7,-3.7,13.8,nt,nt,1.1
COC(=O)n1c(SC)nc2ccccc21,12.6,-0.1,78.2*,-0.9,3.53,0.9
CCn1cc([N+](=O)[O-])c(C(=O)Nc2ccn(Cc3ccccc3)n2)n1,-4.4,0.1,-4.3,0.1,-0.0928,0.9
CCN1CCN(c2ccc(S(=O)(=O)N3CCCCC3)cc2NC(=O)c2cccc(Cl)c2)CC1,17.2,-1.8,8.4,nt,nt,0.3
COC(=O)C1=C(O)/C(=C\c2cc(C)n(-c3ccc(F)cc3)c2C)N=C1C,8.1,-2.8,68.9*,5.3,-1.12,0.0
O=C(O)Cc1sc(Nc2cccc3ccccc23)nc1-c1ccc(Cl)cc1,12.2,-1.2,5.4,nt,nt,0.1
CCN1CN(Cc2ccco2)CNC1=S,9.5,0.0,48.5*,-3.0,0.443,0.1
N#CC1=C(N)OC2=C(CC/C2=C\c2ccc(F)cc2)C1c1ccc(F)cc1 (stereo unspecified),34.6,6.5,nt,-10.5,-5.83,116.5*
CN(C)CCNC(=O)c1nn(C)c2c1CCc1ccccc1-2,2.0,-0.9,-1.6,nt,nt,-0.5
Cc1cccn2c(=O)c3cc(C(=O)NC4CCCC4)c(=N)n(CCc4ccccc4)c3nc12,39.6,2.0,78.7*,nt,nt,3.3
SMILES,Mdm2 MdmX PPI,XBP1 UPR activ,B2AR ag,Mdm2 ligase inh,Dynein transport,CHOP UPR activ
O=C(OCC(=O)N1CCc2ccccc2C1)c1c(F)cccc1Cl,-132.2,-3.3,-5.0,nt,nt,2.5
COc1ccc(OCC(=O)Nc2ccc(NC(=O)c3ccccc3Cl)c(OC)c2)cc1,3.6,-8.1,-0.7,nt,nt,-1.3
CCC(=O)Nc1nc(C)c(-c2csc(Nc3cccc(C(=O)O)c3)n2)s1,0.4,-2.1,-9.4,-1.2,0.604,0.3
CCCOc1c(OC)cccc1C1CC(=O)Nc2cc(OC)c(OC)c(OC)c21 (stereo unspecified),43.5,-2.6,1.4,-12.4,3.84,-4.2
Nc1nc(Cn2nnc(-c3ccccc3Cl)n2)nc(N2CCOCC2)n1,6.0,-0.2,-3.0,-12.6,-0.0532,-1.6
Cc1nc2c(Br)cc(Br)cc2cc1O,23.2,-1.0,56.8*,-11.1,-0.272,-0.3
CN(C(=O)c1cccc(COc2ccc(Cl)cc2Cl)c1)c1ccccc1,nt,nt,-7.8,45.7*,1.96,nt
COc1cccc(/C=N/Nc2nc3ccccc3n3cnnc23)c1O,33.8,-2.3,108.9*,-14.5,-0.68,2.1
O=C1ON=C(c2ccccc2)/C1=C/c1ccc(O)cc1,24.4,6.8,46.6*,nt,nt,10.3
CCN(CC)CC(C)(C)C(=O)/C=C/c1ccc(/C=C/C(=O)C(C)(C)CN(CC)CC)cc1,nt,nt,45.5*,nt,nt,nt
O=c1c2cc(Br)ccc2nc(-c2ccccc2)n1O,22.8,-2.6,-1.8,nt,nt,0.7
O=C(/C=C/c1ccc(N2CCC(c3ccccc3)=N2)cc1)c1ccccc1,-12.5,3.2,nt,-10.5,-5.73*,4.0
CCOC(=O)C1=C(Cc2ccc(F)cc2)C(=O)c2ccccc2C1=O,19.6,-2.4,-167.7,-2.2,-1.74,125.3*
Oc1ccc(/C=N/Nc2ccc(Cl)nn2)c(O)c1O,10.3,-0.2,91.5*,nt,nt,0.2
COc1ccc(OC)c(C(=O)N2CCC(n3nccc3NC(=O)CC(C)C)CC2)c1,-6.5,2.4,-7.2,nt,nt,1.2
COc1cc(/C=C2/SC(=S)N(Cc3ccccc3)C2=O)ccc1O,5.9,3.2,1.4,nt,nt,2.9
CCn1c(=O)n(CC(=O)Nc2cc(OC)c(OC)c(OC)c2)c(=O)c2ccccc21,23.8,1.3,6.2,36.7*,-0.193,-0.3
N#Cc1ccc(CN2C(=O)NC3(CCCCCC3)C2=O)cc1,1.5,-4.2,7.5,nt,nt,0.2
O=C(NCc1nnc2c(C(F)(F)F)cc(Cl)cn12)c1cccs1,10.9,-3.1,5.3,nt,nt,-0.5
COc1cc(C(=O)NC(=S)NC(C)C)cc(OC)c1OC,-33.2,2.1,78.3*,0.1,0.0185,-2.1
